Measurements taken from ChEMBL document CHEMBL1143199, “Discovery and SAR of hydrazide antagonists of the pituitary adenylate cyclase-activating polypeptide (PACAP) receptor type 1 (PAC1-R)” (Bioorg Med Chem Lett, 2008).
Calls of active or inactive are those of the source. The calls are words filed in the database; no cut-off is given here.

Target: T1, Pituitary adenylate cyclase-activating polypeptide type I receptor (Homo sapiens, UniProt P41586)
Test: Displacement of [125I]PACAP27 from PAC1R expressed in HEK293f cells
Type: cell-based
Conditions: not given
How it was run: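 Membranes from HEK293f cells expressing PAC1R (5 lg protein) incubated with 0.2 nM ¹²⁵I-PACAP27 in 50 mM Tris–HCl pH 7.4, 5 mM MgCl₂, 20 min at 37 °C; nonspecific binding with 300 nM unlabeled PACAP38. Terminated by filtration through PEI-soaked GF/B filters, three ice-cold buffer washes, radioactivity counted; Ki reported.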

Structure (SMILES) | Ki [nM] | Activity
O=C(N/N=C/c1ccc(OCc2cccc(C(F)(F)F)c2)cc1)c1ccc(O)c(Cl)c1 | 537 | –
COc1cc(/C=N/NC(=O)c2ccc3[nH]ncc3c2)cc(OC)c1OCc1ccc(C(C)C)cc1 | – | inactive
CC(=O)Nc1ccc(COc2ccc(/C=N/NC(=O)c3ccc(O)c(Cl)c3)cc2)cc1 | – | inactive
O=C(N/N=C/c1cccc(OCc2cccc(C(F)(F)F)c2)c1)c1ccc(O)c(Cl)c1 | 554 | –
COc1cc(/C=N/NC(=O)c2ccc(O)c(Cl)c2)cc(OC)c1OCc1ccc(C(C)C)cc1 | 56 | –
O=C(N/N=C/c1ccc(OCc2ccccc2)cc1)c1ccc(O)c(Cl)c1 | 522 | –
COc1cc(/C=N/NC(=O)c2ccc(O)c(Cl)c2)cc(OCc2c(C)c(C)cc(C)c2C)c1OC | 167 | –
COc1cc(/C=N/NC(=O)c2ccc(O)c(Cl)c2)cc(OC)c1OCc1ccc(C(F)(F)F)cc1 | 140 | –
COc1cc(/C=N/NC(=O)c2ccc(O)c(Cl)c2)cc(OC)c1OCc1cccc(C(F)(F)F)c1 | 204 | –
COc1cc(/C=N/NC(=O)c2ccc(O)c(Cl)c2)cc(OCc2ccc(C(C)C)cc2)c1OC | 152 | –
O=C(N/N=C/c1cccc(COc2ccc(C(F)(F)F)cc2)c1)c1ccc(O)c(Cl)c1 | 241 | –
COc1cc(/C=N/NC(=O)c2ccc(O)c(Cl)c2)ccc1OCc1ccc(C(C)C)cc1 | – | inactive
O=C(N/N=C/c1cccc2c1ccn2Cc1cccc(C(F)(F)F)c1)c1ccc(O)c(Cl)c1 | 85 | –
COc1cc(/C=N/NC(=O)c2ccc(O)c(Cl)c2)ccc1OCc1cccc(C(F)(F)F)c1 | 404 | –
COc1cc(/C=N/NC(=O)c2cccc(Cl)c2)cc(OC)c1OCc1ccc(C(C)C)cc1 | – | inactive
COc1cc(/C=N/NC(=O)c2ccc(O)c(Cl)c2)cc(OC)c1OCc1ccccc1 | 185 | –
O=C(N/N=C/c1cccc(COc2cccc(C(F)(F)F)c2)c1)c1ccc(O)c(Cl)c1 | 274 | –
COc1cc(-c2nnc(-c3ccc(O)c(Cl)c3)s2)cc(OC)c1OCc1ccc(C(C)C)cc1 | – | inactive
COc1cc(-c2nnc(-c3ccc(O)c(Cl)c3)o2)cc(OC)c1OCc1ccc(C(C)C)cc1 | – | inactive
COc1cc(/C=N/NC(=O)c2ccc(O)c(Cl)c2)cc(OCc2cccc(C(F)(F)F)c2)c1OC | – | inactive

Target: T2, Pituitary adenylate cyclase-activating polypeptide type I receptor (Rattus norvegicus) (UniProt P32215)
T2 sequence (whole entry): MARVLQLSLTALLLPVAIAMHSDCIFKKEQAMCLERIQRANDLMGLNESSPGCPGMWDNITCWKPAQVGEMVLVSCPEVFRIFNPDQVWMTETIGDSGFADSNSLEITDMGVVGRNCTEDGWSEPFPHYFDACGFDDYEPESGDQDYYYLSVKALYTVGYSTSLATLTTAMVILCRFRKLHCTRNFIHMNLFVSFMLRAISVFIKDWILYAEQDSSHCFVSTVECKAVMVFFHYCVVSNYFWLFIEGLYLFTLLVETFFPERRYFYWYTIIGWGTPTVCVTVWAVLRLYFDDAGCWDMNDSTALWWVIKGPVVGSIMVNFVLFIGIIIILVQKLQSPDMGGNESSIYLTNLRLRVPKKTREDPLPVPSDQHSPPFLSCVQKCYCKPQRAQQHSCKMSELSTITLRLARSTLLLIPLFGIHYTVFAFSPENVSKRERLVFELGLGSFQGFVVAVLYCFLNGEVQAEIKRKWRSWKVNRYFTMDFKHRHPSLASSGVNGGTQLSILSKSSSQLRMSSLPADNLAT
Test: Antagonist activity at PAC1R in rat AR42J cells assessed as PACAP-induced calcium mobilization by FLIPR assay
Type: functional, cell-based
Conditions: AR-42J
How it was run: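 Cells loaded with Fluo-4AM for 2 h, preincubated with compounds 30 min at room temperature, then challenged with 2 nM PACAP-27; intracellular calcium changes monitored by FLIPR; Kb calculated.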

Structure (SMILES) | Kb [nM]
COc1cc(/C=N/NC(=O)c2ccc(O)c(Cl)c2)cc(OC)c1OCc1ccc(C(C)C)cc1 | 200

Target: T1, Pituitary adenylate cyclase-activating polypeptide type I receptor
Test: Displacement of [125I]PACAP27 from PAC1R expressed in HEK293f cells at 3 uM
Type: cell-based
Conditions: not given
Target sequence in this assay (P41586 21-468 limits assumed): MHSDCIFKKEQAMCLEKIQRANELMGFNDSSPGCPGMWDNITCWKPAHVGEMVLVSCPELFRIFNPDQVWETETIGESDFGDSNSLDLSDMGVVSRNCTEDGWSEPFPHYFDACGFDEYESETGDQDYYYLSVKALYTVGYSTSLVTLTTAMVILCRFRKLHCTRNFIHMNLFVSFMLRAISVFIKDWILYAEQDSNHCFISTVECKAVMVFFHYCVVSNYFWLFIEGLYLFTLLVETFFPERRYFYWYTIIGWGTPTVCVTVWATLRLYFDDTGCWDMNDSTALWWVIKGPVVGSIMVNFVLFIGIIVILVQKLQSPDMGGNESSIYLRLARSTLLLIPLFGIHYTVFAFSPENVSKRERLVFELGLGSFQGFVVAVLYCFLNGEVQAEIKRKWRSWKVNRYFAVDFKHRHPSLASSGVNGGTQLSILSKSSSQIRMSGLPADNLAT

Structure (SMILES) | Activity [%]
COc1cc(/C=N/NC(=O)c2ccc(O)c(Cl)c2)ccc1OCc1ccc(C(F)(F)F)cc1 | 50
O=C(N/N=C/c1ccc(OCc2ccc(C(F)(F)F)cc2)cc1)c1ccc(O)c(Cl)c1 | 43
COc1cc(CNNC(=O)c2ccc(O)c(Cl)c2)cc(OC)c1OCc1ccc(C(C)C)cc1 | 46
COc1cc(C(=O)NNC(=O)c2ccc(O)c(Cl)c2)cc(OC)c1OCc1ccc(C(C)C)cc1 | 40
COc1cc(C(=O)N/N=C/c2cc(OC)c(OCc3ccc(C(C)C)cc3)c(OC)c2)ccc1O | 44
COc1cc(/C=N/NC(=O)c2ccc(O)c(Cl)c2)ccc1OCc1ccc(NC(C)=O)cc1 | 34
O=C(N/N=C/c1cccc2c1ccn2Cc1ccccc1)c1ccc(O)c(Cl)c1 | 55
O=C(N/N=C/c1cccc2c1ccn2Cc1ccc(OCc2ccccc2)cc1)c1ccc(O)c(Cl)c1 | 51
COc1cc(/C=N/NC(=O)c2ccc(O)cc2)cc(OC)c1OCc1ccc(C(C)C)cc1 | 22
CNC(=O)c1ccc(COc2ccc(/C=N/NC(=O)c3ccc(O)c(Cl)c3)cc2OC)cc1 | 36
O=C(N/N=C/c1ccc(COc2ccccc2)cc1)c1ccc(O)c(Cl)c1 | 41
COc1cc(/C=N/NC(=O)c2ccc(O)c(Cl)c2)cc(OC)c1OCc1ccc(NC(C)=O)cc1 | 43
